Jurkat tox 60K: cytotoxic compounds reducing Jurkat cell viability; Jurkat E6.1 viability, ATP luminescence, 48 h; inhibition, % at 4 µM; 1.2% of 56,000 active;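 active = inhibition above the mean inhibition of all tested compounds plus 3 SD, cut at about 28% in these data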
H69AR growth 86K: blocks growth of human H69AR lung tumor cells; AID 598; H69AR lung tumor viability, ATP luminescence, 72 h; hits give low values; 6% of 85,000 active; viability, % at 10 µM;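 active = viability at or below 40%; inactive = viability above 40%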;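 note: multidrug resistant small cell line overexpressing MRP-1 efflux transporter; 100% = mean luminescence of untreated control wells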
Fibroblast inh: blocks proliferation of human lung fibroblasts; LL 47 human lung fibroblast viability, ATP luminescence; hits give low values; viability, % at 10 µM; 1.1% of 85,000 active; AID 719;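 active = viability at or below 50% in the single dose screen; inactive = viability above 50%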;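 note: compound exposure lasted 72 h before the ATP readout; 100% = median luminescence of untreated cell-only wells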
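Material: human LL 47 lung fibroblast cells; quantity: 1,150 cells/well; medium: IMEM plus 15% FBS; doses: 0.1% DMSO in all compound wells; timing: overnight attachment after seeding, then 72 h compound exposure at 37 °C; detection: CellTiter-Glo luminescence; measure: % viability of median cell-only signal; controls: cell-only wells, no compound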
HUVEC prolif 384: blocks proliferation of human endothelial cells; AID 648; HUVEC proliferation, CellTiter-Glo luminescence, 72 h; hits give low values; 1.1% of 86,000 active; viability, % at 10 µM (by protocol);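 active = viability at or below 30%; inactive = viability above 30%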;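 note: 100% = median luminescence of DMSO-only cell control wells on each plate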
* = called active by the depositor; x = no result given. This is a sample that favours compounds with a hit; in the whole collection about 6.6% have one here.

SMILES	Jurkat tox 60K	H69AR growth 86K	Fibroblast inh	HUVEC prolif 384
COc1ccc(-n2cc(-c3ccccc3)c3c(N4CCN(CCO)CC4)ncnc32)cc1	x	58.1	73.6	29.8*
O=c1c(C(c2nnnn2C2CCCCC2)N2CCCCC2)coc2ccc(Cl)cc12 (centres undefined)	6.5	18.2*	93.6	63.5
CCOc1ccc2nc(NCCCNS(=O)(=O)c3ccccc3)c(C#N)cc2c1	9.2	71.2	99.5	79.4
N=c1c(-c2nc3ccccc3[nH]2)cc(C(=O)c2cccs2)nn1-c1ccc(Cl)cc1	x	7.4*	71.2	24.1*
O=C(Nc1nnc(-c2ccc3c(c2)CCCC3)o1)c1ccc(Cl)cc1Cl	x	52.5	88.8	28.6*
CCOc1ccc(N(CCC#N)S(=O)(=O)c2ccc(OC)cc2)cc1	7.5	20.9*	85.2	80.2
c1ccc(CNn2nnnc2-c2ccccc2)cc1	4.5	92.3	105.0	92.7
Cc1ccc(S(=O)(=O)N2C(=S)SCC2(C)C)cc1	12.4	89.1	99.7	105.4
COC(=O)C(C)Sc1nc2c(c(-c3ccc(OC)cc3)c1C#N)-c1ccccc1C2=O (centres undefined)	x	34.2*	87.8	55.3
COc1ccccc1-n1c2c(cc(C(=O)N3CCC(C)CC3)c1=O)C(=O)CC(C)(C)C2	0.0	94.0	102.6	108.3
CCOc1cc2[nH]c(=O)n(CC3CCC(C(=O)NC(C)CC)CC3)c(=O)c2cc1OCC (centres undefined)	1.9	83.6	95.9	46.5
CC(C)NC(=O)c1ccc(C2SCC(=O)N2Cc2ccccc2)cc1 (centres undefined)	x	95.8	87.9	85.1
Cc1occc1-c1nnc(SCC(=O)Nc2ccccc2)n1C(C)c1ccccc1 (centres undefined)	-0.9	89.4	82.7	101.4
Cc1[nH]nc2c1C(CCc1ccccc1)C(C#N)=C(N)O2 (centres undefined)	x	x	95.9	94.3
COc1ccc(CCn2c(N3CCOCC3)nc3c2c(=O)[nH]c(=O)n3C)cc1	x	24.6*	91.9	89.4
O=c1cc(CN2CCN(c3ccc(F)cc3)CC2)c2cc3c(cc2o1)CCCC3	x	31.9*	67.7	53.5
O=S(=O)(Nc1nccs1)c1ccc(Cl)cc1	x	87.2	103.2	94.8
C/C(N)=C(/C#N)C(=O)CSc1nnnn1-c1ccc(C)cc1C	29.5*	88.4	95.0	86.3
CC(C)C(C)(C#N)NC(=O)CSc1nnc(C(F)(F)F)n1C (centres undefined)	x	95.2	103.0	103.3
Cn1c(Oc2ccccc2NCc2cccc(Br)c2)cc(=O)n(C)c1=O	x	99.9	77.4	86.3
CC1CN(c2nc3c(c(=O)n(Cc4ccc(Cl)c(Cl)c4)c(=O)n3C)n2C)CC(C)O1 (centres undefined)	4.2	95.5	88.1	90.0
CCOC(=O)C1=C(c2ccccc2)Nc2ncnn2C1c1cccc(OC)c1OC (centres undefined)	3.2	39.3*	91.1	88.5
COc1cc2cc(CN(Cc3cccnc3)C(=O)NCc3ccccc3)c(=O)[nH]c2cc1OC	0.1	76.1	97.0	87.2
Cc1ccc(-c2nc3cc(Cl)ccc3o2)cc1	x	54.3	97.5	88.1
CCc1ccc(-n2c(CSc3nnnn3-c3ccccc3)nc3ccccc3c2=O)cc1	x	78.6	108.3	105.5
SMILES	Jurkat tox 60K	H69AR growth 86K	Fibroblast inh	HUVEC prolif 384
COc1ccc(C(=O)Oc2c(CN3CCOCC3)cc(Cl)c3cccnc23)cc1OC	1.1	1.5*	7.2*	80.5
O=c1c(-c2ccnn2-c2cccc(Cl)c2)cnc2n1CCS2	x	81.3	95.1	97.5
COc1ccc(N(CC(=O)NCc2ccco2)S(C)(=O)=O)cc1	-7.2	99.5	106.7	88.4
COc1ccc(N(Cc2ccccc2)C(=O)CSc2nnc(Cn3nnc4ccccc43)o2)cc1	x	103.2	96.2	103.6
CCCCCn1c(=NC(=O)c2ccco2)c(C(=O)OCC)cc2c(=O)n3ccccc3nc21	0.1	27.0*	89.2	91.5
CC(CCc1ccccc1)NC(=O)C(Cc1ccccc1)NS(=O)(=O)c1cccs1 (centres undefined)	x	46.3	84.0	84.4
O=C(Nc1nnc(-c2ccc3c(c2)CCCC3)o1)C1CCCCC1	-7.7	48.8	80.0	69.9
CCOc1ccc(NC(=O)CSc2nc3ccccc3c(=O)n2CCCC(=O)N2CCCC2)cc1	x	42.4	101.2	91.7
O=C(Nc1cc(N2CCOCC2)ncn1)Nc1cccc2ccccc12	-3.5	32.5*	96.6	74.8
O=C(CN1C(=O)COc2ccccc21)N(Cc1cccnc1)Cc1ccccc1F	1.4	82.5	94.2	98.1
O=Cc1c(Sc2ccccc2)nc2ccccn2c1=O	x	2.6*	64.3	69.0
CS(=O)(=O)N1CCN(c2ccc(NC(=O)c3ccc(-c4ccc(Cl)cc4)o3)cc2)CC1	x	28.5*	71.8	38.4
COc1cccc(-c2noc(N)c2C#N)c1	-7.0	27.9*	97.0	99.5
